Hits are enriched below; roughly 3% of the tested compounds scored in any of these assays.
T cruzi inh = blocks replication of Trypanosoma cruzi | hit rate 1.4% among 300,000 | T. cruzi beta-gal in NIH3T3, luminescence, 90 h | inhibition, % (concentration not given with the values);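 active = mean inhibition across valid replicates above about 55%, limit read from the data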;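 note: signal also drops with host cell toxicity which is not excluded here; higher percent means less beta-gal luminescence so fewer parasites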
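Read-out: Parasite load inhibition, % | Test system: Mouse NIH/3T3 fibroblasts infected with β-gal-expressing T. cruzi Tulahuen C4 | Amount: 5,000 cells/well | Medium: DMEM, 2% fetal bovine serum | Signal: GalScreen β-gal luminescence, detergent lysis, 60 min | Timing: 3 h attach, ≥90 h co-culture | Also added: Tulahuen C4 trypomastigotes, 5000/well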
NRP1-CendR mod = modulators of CendR peptide binding to human neuropilin-1 | inhibition, % at 25 µM | hit rate 0.85% among 360,000 | AID 602438 | FAM-RPARPAR peptide binding to NRP-1, fluorescence polarization | O14786;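 active = inhibition or corrected inhibition above about 18%, plus a signal ratio from 0.5 to 1.5, limit read from the data, passing the limit was not always enough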
Target sequence (O14786 whole entry, looked up): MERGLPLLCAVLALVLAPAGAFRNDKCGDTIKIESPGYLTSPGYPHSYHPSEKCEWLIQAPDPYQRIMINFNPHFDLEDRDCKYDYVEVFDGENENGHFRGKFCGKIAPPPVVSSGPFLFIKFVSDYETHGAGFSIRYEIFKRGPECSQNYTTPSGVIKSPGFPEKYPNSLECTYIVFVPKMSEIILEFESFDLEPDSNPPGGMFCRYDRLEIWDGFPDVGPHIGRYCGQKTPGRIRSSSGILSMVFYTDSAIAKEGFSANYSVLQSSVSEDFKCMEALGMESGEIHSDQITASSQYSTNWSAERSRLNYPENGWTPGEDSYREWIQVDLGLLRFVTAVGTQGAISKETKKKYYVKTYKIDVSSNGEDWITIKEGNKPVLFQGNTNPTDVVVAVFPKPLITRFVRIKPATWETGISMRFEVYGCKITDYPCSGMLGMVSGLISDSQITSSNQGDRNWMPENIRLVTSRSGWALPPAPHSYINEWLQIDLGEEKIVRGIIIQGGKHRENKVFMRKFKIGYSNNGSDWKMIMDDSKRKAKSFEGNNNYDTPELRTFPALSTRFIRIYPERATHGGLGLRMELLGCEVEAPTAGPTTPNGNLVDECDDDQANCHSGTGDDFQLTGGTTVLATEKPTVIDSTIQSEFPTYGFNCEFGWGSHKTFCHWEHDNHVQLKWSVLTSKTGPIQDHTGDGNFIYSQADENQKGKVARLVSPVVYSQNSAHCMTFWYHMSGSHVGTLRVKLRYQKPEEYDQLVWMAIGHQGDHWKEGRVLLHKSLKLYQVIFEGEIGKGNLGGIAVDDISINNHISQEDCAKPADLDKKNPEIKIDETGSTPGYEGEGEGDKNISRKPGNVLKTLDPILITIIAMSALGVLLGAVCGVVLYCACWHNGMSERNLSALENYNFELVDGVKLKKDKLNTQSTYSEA
AI-2 QS mod = modulates the Vibrio harveyi AI-2 quorum sensing system. Vibrio harveyi JMH597 AI-2 luminescence/OD600 ratio, 9 h; active compounds read low; strain lacks LuxN and CqsS sensors; 0 = neutral-control median. activity change, % at 7.5 µM. hit rate 0.4% among 300,000; in the data active = activity change below about -75%, passing the limit was not always enough;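 note: luminescence divided by OD600 gain over 9 h not by final OD600 alone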
HIF act = HIF pathway transcriptional activation | hit rate 0.32% among 300,000 | activation, % at 7.5 µM (by protocol) | U2OS HRE-luciferase reporter, luminescence; normalized: DMSO 0%, desferrioxamine 100%;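 active = mean activation of at least 10% of the iron chelator positive control signal, with at least half of replicates also reaching 10%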
V-ATPase pH = regulators of yeast V-ATPase proton transport; S. cerevisiae, pHLuorin cytosolic pH fluorescence; response, % at 10 µM; hit rate 0.37% among 350,000; AID 504577; in the data active = response mostly above about 7.3%, no sharp cut-off; inactive = mostly below about 5.4%; note: actives read high
CR mimetic SO = caloric restriction mimetics inhibiting age-related superoxide in yeast. AID 2690. S. cerevisiae aged cells, superoxide DHE fluorescence; active compounds read low. superoxide response (% of plate mean), % at 10 µM. hit rate 0.18% among 330,000;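 active = superoxide response under a set limit, about three screen SD below normal, cut at about 65% in these data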;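 note: yeast aged for seven days with compound at 30 °C before DHE staining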
A number is an active result; - = inactive; . = no result given.

SMILES	T cruzi inh	NRP1-CendR mod	AI-2 QS mod	HIF act	V-ATPase pH	CR mimetic SO
C=CCn1c(O)c(N=NC(=S)Nc2ccccc2F)c2cc(S(=O)(=O)N3CCOCC3)ccc21	57.5	-	-	-	-	-
O=C(Oc1c(CN2CCOCC2)cc(Cl)c2cccnc12)c1ccccc1	-	-	-	-	-	-
CC(C)NC(=O)[C@]1(C)CCC[C@@]2(C)C3CC[C@@]4(C)C[C@]3(CCC21)CC4=O (some centres undefined)	.	-	.	.	-	-
c1csc(-c2csc3nc(CN4CCOCC4)nc(NCc4ccc5c(c4)OCO5)c23)c1	57	-	-	-	-	-
CCC1=C(OC(=O)N(CC)CC)N2C(=O)OC(=NCCOC)[C@]2(Cc2ccccc2)[C@H]2C1=CC[C@H]1C(=O)N(CC)C(=O)[C@H]12	-	-	-	-	-	-
O=C(C1=C(O)C(=O)N(CCN2CCOCC2)C1c1ccc(F)cc1)c1cc2ccccc2o1 (centres undefined)	-	-	-	.	-	-
O=C1O[C@@H](c2ccc(O)cc2)Cc2cccc(O)c21	.	30	.	.	-	-
CCOc1ccccc1NC(=O)C(Sc1nnc2ccccn12)c1ccccc1 (centres undefined)	-	-	-	-	-	-
Clc1cc(/C=N\NC2=NCCN2)cc(Cl)n1	70	-	-	-	-	-
CCC(=O)N1CCCc2cc(S(=O)(=O)N3CCN(c4ccccn4)CC3)ccc21	-	-	-	-	-	-
CCOC(=O)c1c(S(=O)(=O)N2CCC(C)CC2)c(C)n(C)c1C	-	-	-	44	-	-
O=C(c1ccccc1)N1CCN(c2ccccc2)CC1	.	-	.	.	-	.
O=C(O)c1cc([N+](=O)[O-])ccc1Oc1ccccc1	.	26	.	.	-	.
CCCCOC(=O)Oc1ccc2c(=O)c(Oc3cccc(C)c3)coc2c1	-	-	-76.9	-	-	-
Cc1ccc(CC(=O)Nc2ncc([N+](=O)[O-])s2)cc1	69	-	-	-	-	-
CN(C)S(=O)(=O)c1ccc(N2CCN(S(=O)(=O)c3ccc(F)cc3)CC2)c(Cl)c1	-	-	-	-	-	-
CNc1cncc(-c2ccc(C)cc2)n1	.	-	.	.	.	.
COc1ccc(CCNCC(O)COc2cccc(C(C)=O)c2)cc1OC (centres undefined)	56	-	-	-	-	-
Cn1c(O)c(N=NC(=O)c2cc(-c3cccs3)nc3ccccc23)c2ccccc21	-	-	-	-	-	-
CC1=C(C(=O)OC(C)C)C(c2cn(-c3ccccc3)nc2-c2cccs2)NC(=O)N1 (centres undefined)	-	-	-	-	16	-
CCOC(=O)c1c(NC(=O)COc2ccccc2C#N)sc2c1CC(C)(C)NC2(C)C	-	22	-	-	-	-
COC(=O)/C(C#N)=C/c1c(N2CCN(Cc3ccc4c(c3)OCO4)CC2)nc2c(C)cccn2c1=O	-	-	-	410	-	-
OCC1OC(c2ccc(O)cc2O)C(O)C1O (centres undefined)	.	29	.	.	.	.
CC1(C)Oc2cc(N)c([N+](=O)[O-])cc2O1	-	-	-	-	-	-
CCN(CC)P(=O)(Nc1cccc(C(F)(F)F)c1)c1ccc(N(C)C)cc1NC(=O)c1ccco1 (centres undefined)	55	-	-	-	-	-
SMILES	T cruzi inh	NRP1-CendR mod	AI-2 QS mod	HIF act	V-ATPase pH	CR mimetic SO
CSCCC(NS(=O)(=O)c1ccccc1F)C(=O)N1CCCCCCC1 (centres undefined)	-	27	-	-	-	-
COc1cc2c(cc1OC)C(C)N(C(=O)CCNC(=O)c1ccccc1)CC2 (centres undefined)	-	-	-	-	-	-
O=C(N/N=C/c1ccc([N+](=O)[O-])o1)c1cc2ccccc2o1	64	-	-	-	-	-
COc1ccc([C@H]2Cc3cccc(O)c3C(=O)O2)cc1O	.	31	.	.	-	-
O=C(Nc1ccccc1)C12CC3CC(C1)CC(n1cnc([N+](=O)[O-])n1)(C3)C2	55	-	-	-	-	-
O=C(c1ccc(CSc2nc3ccncc3[nH]2)cc1)N1CCN(c2cccc(Cl)c2)CC1	54.8	-	-	-	-	-
Cc1ccc2nc(N(CCN(C)C)C(=O)c3ccc4c(c3)OCCO4)sc2c1	72	-	-	-	-	-
O=C(COC(=O)c1c2c(nc3ccccc13)/C(=C\c1cccs1)CCC2)Nc1ccccc1	74	-	-	-	-	-
Cc1ccc(OCCCC(=O)Nc2ccc(S(N)(=O)=O)cc2)cc1	-	-	-	-	-	-
O=C(c1ccc(CSc2nc3ccncc3[nH]2)cc1)N1CCCCCC1	-	-	-	-	-	-
COc1ccc(/C=C/C(=O)NCc2cn(C)nc2C)cc1COc1ccc(Cl)cc1Br	-	-	-	-	-	-
Cc1ccc(CNC(=O)CSc2nc3c(sc4ccccc43)c(=O)n2CCCN2CCCC2)cc1	63.7	-	-	-	-	-
CCOc1ccc(Nc2nc(NCC3CCCO3)c3ccccc3n2)cc1 (centres undefined)	-	-	-	-	-	-
CCOC(=O)c1c(C)[nH]c(C(=O)OCC(=O)Nc2sc(C(=O)N(C)C)c(C)c2C(=O)OCC)c1C	69	-	-	-	-	-
Cc1ccc(CNc2ncc(-c3ccc4c(c3)OCO4)n2C)cc1	-	-	-	-	-	-
CCOc1c(Cl)cc(CNCC(C)C)cc1Cl	-	-	-	-	20	-
Cc1ccc(Oc2coc3cc(O)ccc3c2=O)cc1	-	-	-93.9	-	-	-
O=C(O)c1cccc(N2C(=O)c3cc([N+](=O)[O-])cc4cc([N+](=O)[O-])cc(c34)C2=O)c1	-	26	-	-	-	-
CN(C)S(=O)(=O)c1ccc(NC=C(C#N)C#N)cc1	-	-	-	-	-	-
CCN1CCN(C(c2cccc(OC)c2OC)c2nnnn2Cc2ccco2)CC1 (centres undefined)	-	-	-	-	-	-
CC1SCC(=O)N(CC(=O)NCc2ccccc2)C1=O (centres undefined)	-	-	-	-	-	-
CC1CN(C(=O)c2ccc(S(=O)(=O)Nc3ccccc3Cl)cc2)CC(C)O1 (centres undefined)	-	-	-	-	-	-
Cc1cccc(C)c1N(CC(=O)N(C)Cc1ccccc1)S(C)(=O)=O	-	-	-	-	-	-
Cc1ccccc1N1CCN(S(=O)(=O)C[C@]23CCC(CC2NC(=O)[C@@H](N)CCS(C)(=O)=O)C3(C)C)CC1 (some centres undefined)	.	-	.	.	-	-
C(=NNC1=NCCN1)c1ccnc2ccccc12	.	-	.	.	.	.
SMILES	T cruzi inh	NRP1-CendR mod	AI-2 QS mod	HIF act	V-ATPase pH	CR mimetic SO
COCc1c(C(=O)N/N=C(\C)c2ccc(Cl)s2)nnn1-c1nonc1N	-	-	-	29	-	-
O=C(c1cc([N+](=O)[O-])ccc1Cl)N1CCN(Cc2ccc3c(c2)OCO3)CC1	-	-	-	-	-	-
Cc1cccc(N2CC(C(=O)Nc3ccc(N4CCOCC4)cc3)CC2=O)c1C (centres undefined)	.	-	.	.	-	-
CC(=O)OCCNc1cc(Sc2nc3ccccc3[nH]2)c2nonc2c1[N+](=O)[O-]	56	-	-	-	-	-
CCOC(=O)CSC1=Nc2ccccc2C2=NC(CC(=O)NCc3ccccc3)C(=O)N12 (centres undefined)	-	-	-	-	-	-
Cc1occc1C(=O)NC1CCCCCC1	-	-	-	13	-	-
